According to ChEMBL document CHEMBL3758148, “4-Phenylpyridin-2-one Derivatives: A Novel Class of Positive Allosteric Modulator of the M1 Muscarinic Acetylcholine Receptor” (J Med Chem, 2016):
One block for each compound: values may come before it.

How the values were obtained:
[1] = target: T1, Muscarinic acetylcholine receptor M1 (Homo sapiens) (UniProt P11229); experiment: Displacement of [3H]NMS from human muscarinic M1 receptor expressed in CHO Flp-In cells after 1 hr by microbeta liquid scintillation counting-based radioligand binding assay; assay type: cell-based
T1 sequence (whole entry): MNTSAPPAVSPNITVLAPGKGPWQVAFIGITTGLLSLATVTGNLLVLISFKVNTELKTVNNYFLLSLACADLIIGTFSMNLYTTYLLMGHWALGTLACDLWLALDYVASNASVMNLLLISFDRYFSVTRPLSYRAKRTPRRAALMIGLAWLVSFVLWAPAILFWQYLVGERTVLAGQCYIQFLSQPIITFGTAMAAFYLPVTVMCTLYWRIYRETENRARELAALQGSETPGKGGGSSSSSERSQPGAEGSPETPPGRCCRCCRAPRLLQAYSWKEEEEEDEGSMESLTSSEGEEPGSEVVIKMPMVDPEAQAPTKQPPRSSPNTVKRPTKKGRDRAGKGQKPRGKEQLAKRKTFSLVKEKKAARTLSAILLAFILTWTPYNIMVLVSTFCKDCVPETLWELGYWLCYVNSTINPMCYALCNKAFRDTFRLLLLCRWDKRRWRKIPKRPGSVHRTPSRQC
Outline: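 Intact adherent Flp-In CHO cells expressing hM1 (10⁴ cells/well), incubated with 0.2 nM [3H]NMS, varying ACh and modulator in HEPES-buffered saline pH 7.4 for 1 h at 37 °C. Washed with ice-cold 0.9% NaCl, then scintillation counted. Fitted to an allosteric ternary complex model with [3H]NMS KA 0.2 nM. Mean ± SEM, ≥3 experiments in duplicate.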

[2] = target: T1, Muscarinic acetylcholine receptor M1 (Homo sapiens); experiment: Positive allosteric modulation of human muscarinic M1 receptor expressed in CHO Flp-In cells assessed as functional cooperativity with acetylcholine measured as IP1 accumulation after 1 hr by HTRF method; assay type: cell-based
Outline: (§1)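 Suspended Flp-In CHO cells stably expressing hM1, stimulated at 10⁶ cells/ml in HEPES buffer with 50 mM LiCl, pH 7.4, using increasing ACh with or without increasing modulator, 1 h at 37 °C, 5% CO2. IP1 read by HTRF (665/590 nm ratio). Curves fitted globally to the operational model of allosterism, with KB fixed from binding. Mean ± SEM, ≥3 experiments in duplicate.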

[3] = target: T1, Muscarinic acetylcholine receptor M1 (Homo sapiens); experiment: Allosteric agonist activity at human muscarinic M1 receptor expressed in CHO Flp-In cells assessed as intrinsic activity measured as IP1 accumulation after 1 hr by HTRF method; assay type: functional, cell-based; outline: as §1

Compound: Cn1cc(-c2ccc(COc3ccccc3-c3ccn([C@H]4CCCC[C@@H]4O)c(=O)c3)c(F)c2)cn1 (racemic)
- Kb [1]: 31 µM
- pKb [1]: 4.51
- log(activity) [2]: 1.93
- Intrinsic activity [3]: 0.43
- log(IA) [3]: -0.37

Compound: Cn1cc(-c2ccc(CNc3ccccc3-c3ccn([C@H]4CCCC[C@@H]4O)c(=O)c3)cc2)cn1 (racemic)
- Kb [1]: 66 µM
- pKb [1]: 4.18
- log(activity) [2]: 1.44
- Intrinsic activity [3]: 0.44
- log(IA) [3]: -0.36

Compound: CCn1cc(-c2ccc(COc3ccccc3-c3ccn([C@H]4CCCC[C@@H]4O)c(=O)c3)cc2)cn1 (racemic)
- Kb [1]: 41 µM
- pKb [1]: 4.38
- log(activity) [2]: 2.26
- Intrinsic activity [3]: 0.89
- log(IA) [3]: -0.05

Compound: O=c1cc(-c2ccccc2OCc2ccc(-c3cnn(C4CCCC4)c3)cc2)ccn1[C@H]1CCCC[C@@H]1O (racemic)
- Kb [1]: 4 µM
- pKb [1]: 5.45
- log(activity) [2]: 1.92
- Intrinsic activity [3]: 0.38
- log(IA) [3]: -0.42

Compound: NC(=O)c1cccc(COc2ccccc2-c2ccn([C@H]3CCCC[C@@H]3O)c(=O)c2)c1 (racemic)
- Kb [1]: 91 µM
- pKb [1]: 4.04
- log(activity) [2]: 0.87
- log(IA) [3]: -3

Compound: Cn1cc(-c2ccc(COc3ccccc3-c3cc(=O)n([C@H]4CCCC[C@@H]4O)cn3)cc2)cn1 (racemic)
- Kb [1]: 13 µM
- pKb [1]: 4.88
- log(activity) [2]: 2.75
- Intrinsic activity [3]: 2.51
- log(IA) [3]: 0.4

Compound: O=C(O)c1ccc(COc2ccccc2-c2ccn([C@H]3CCCC[C@@H]3O)c(=O)c2)cc1 (racemic)
- pKb [1]: 3.88
- log(activity) [2]: 0.92
- log(IA) [3]: -1.24

Compound: Cn1cc(-c2ccc(COc3ccccc3-c3ccn([C@H]4CCCC[C@@H]4O)c(=O)c3)cn2)cn1 (racemic)
- Kb [1]: 32 µM
- pKb [1]: 4.5
- log(activity) [2]: 2.15
- log(IA) [3]: -3

Compound: O=c1cc(-c2ccccc2OCc2ccc(-c3cncnc3)cc2)ccn1[C@H]1CCCC[C@@H]1O (racemic)
- Kb [1]: 35 µM
- pKb [1]: 4.45
- log(activity) [2]: 1.34
- Intrinsic activity [3]: 0.16
- log(IA) [3]: -0.8

Compound: CCCCn1cc(-c2ccc(COc3ccccc3-c3ccn([C@H]4CCCC[C@@H]4O)c(=O)c3)cc2)cn1 (racemic)
- Kb [1]: 14 µM
- pKb [1]: 4.86
- log(activity) [2]: 0.75
- Intrinsic activity [3]: 0.5
- log(IA) [3]: -0.3

Compound: COc1ccc(COc2ccccc2-c2ccn([C@H]3CCCC[C@@H]3O)c(=O)c2)cc1 (racemic)
- Kb [1]: 52 µM
- pKb [1]: 4.28
- log(activity) [2]: 0.8
- Intrinsic activity [3]: 0.08
- log(IA) [3]: -1.1

Compound: O=c1cc(-c2ccccc2OCc2ccc(-c3cnn(CC4CC4)c3)cc2)ccn1[C@H]1CCCC[C@@H]1O (racemic)
- Kb [1]: 7 µM
- pKb [1]: 5.13
- log(activity) [2]: 0.58
- log(IA) [3]: -3

Compound: O=C(O)c1cccc(COc2ccccc2-c2ccn([C@H]3CCCC[C@@H]3O)c(=O)c2)c1 (racemic)
- Kb [1]: 91 µM
- pKb [1]: 4.04
- log(activity) [2]: 1.08
- Intrinsic activity [3]: 0.2
- log(IA) [3]: -0.69

Compound: O=c1cc(-c2ccccc2NCc2ccc(-c3cncnc3)cc2)ccn1[C@H]1CCCC[C@@H]1O (racemic)
- pKb [1]: 3.86
- log(activity) [2]: 0.68
- Intrinsic activity [3]: 1.1
- log(IA) [3]: 0.04

Compound: O=c1cc(-c2ccccc2OCc2ccccc2)ccn1[C@H]1CCCC[C@@H]1O (racemic)
- Kb [1]: 28 µM
- pKb [1]: 4.55
- log(activity) [2]: 0.94
- Intrinsic activity [3]: 0.58
- log(IA) [3]: -0.24

Compound: COC(=O)c1ccc(COc2ccccc2-c2ccn([C@H]3CCCC[C@@H]3O)c(=O)c2)cc1 (racemic)
- Kb [1]: 87 µM
- pKb [1]: 4.06
- log(activity) [2]: 0.96
- Intrinsic activity [3]: 0.54
- log(IA) [3]: -0.26

Now from value to compound:

- Kb [1]: 30 µM
- pKb [1]: 4.53
- log(activity) [2]: 0
- Intrinsic activity [3]: 1.02
- log(IA) [3]: 0.01
Compound: O=c1cc(-c2ccccc2OCc2cccc(C(F)(F)F)c2)ccn1[C@H]1CCCC[C@@H]1O (racemic)

- Kb [1]: 100 µM
- pKb [1]: 3.99
- log(activity) [2]: 0.52
- Intrinsic activity [3]: 0.15
- log(IA) [3]: -0.82
Compound: COC(=O)c1cccc(COc2ccccc2-c2ccn([C@H]3CCCC[C@@H]3O)c(=O)c2)c1 (racemic)

- Kb [1]: 36 µM
- pKb [1]: 4.44
- log(activity) [2]: 0.4
- Intrinsic activity [3]: 0.77
- log(IA) [3]: -0.11
Compound: O=c1cc(-c2ccccc2OCc2ccc(C(F)(F)F)cc2)ccn1[C@H]1CCCC[C@@H]1O (racemic)

- Kb [1]: 42 µM
- pKb [1]: 4.38
- log(activity) [2]: -0.41
- Intrinsic activity [3]: 1.34
- log(IA) [3]: 0.13
Compound: Cn1cc(-c2ccc(COc3c(F)ccc(F)c3-c3ccn([C@H]4CCCC[C@@H]4O)c(=O)c3)cc2)cn1 (racemic)

- Kb [1]: 41 µM
- pKb [1]: 4.38
- log(activity) [2]: 0.85
- Intrinsic activity [3]: 0.78
- log(IA) [3]: -0.11
Compound: O=c1cc(-c2ccccc2OCc2cccc(F)c2)ccn1[C@H]1CCCC[C@@H]1O (racemic)

- Kb [1]: 27 µM
- pKb [1]: 4.57
- log(activity) [2]: 1.93
- Intrinsic activity [3]: 0.47
- log(IA) [3]: -0.33
Compound: CC(C)n1cc(-c2ccc(COc3ccccc3-c3ccn([C@H]4CCCC[C@@H]4O)c(=O)c3)cc2)cn1 (racemic)

- Kb [1]: 21 µM
- pKb [1]: 4.67
- log(activity) [2]: 0.47
- Intrinsic activity [3]: 0.74
- log(IA) [3]: -0.13
Compound: O=c1cc(-c2ccccc2NCc2ccc(-c3cccnc3)cc2)ccn1[C@H]1CCCC[C@@H]1O (racemic)

- Kb [1]: 22 µM
- pKb [1]: 4.66
- log(activity) [2]: 2.36
- Intrinsic activity [3]: 0.89
- log(IA) [3]: 0.05
Compound: NC(=O)c1ccc(COc2ccccc2-c2ccn([C@H]3CCCC[C@@H]3O)c(=O)c2)cc1 (racemic)

- Kb [1]: 87 µM
- pKb [1]: 4.06
- log(activity) [2]: 0.88
- Intrinsic activity [3]: 0.25
- log(IA) [3]: -0.59
Compound: N#Cc1cccc(COc2ccccc2-c2ccn([C@H]3CCCC[C@@H]3O)c(=O)c2)c1 (racemic)

- Kb [1]: 23 µM
- pKb [1]: 4.64
- log(activity) [2]: 1.78
- Intrinsic activity [3]: 0.3
- log(IA) [3]: -0.52
Compound: CCCn1cc(-c2ccc(COc3ccccc3-c3ccn([C@H]4CCCC[C@@H]4O)c(=O)c3)cc2)cn1 (racemic)

- Kb [1]: 28 µM
- pKb [1]: 4.56
- log(activity) [2]: 1.61
- Intrinsic activity [3]: 0.57
- log(IA) [3]: -0.24
Compound: O=c1cc(-c2ccccc2OCc2ccc(-c3ncco3)cc2)ccn1[C@H]1CCCC[C@@H]1O (racemic)

- Kb [1]: 60 µM
- pKb [1]: 4.22
- log(activity) [2]: 1.15
- Intrinsic activity [3]: 1
- log(IA) [3]: 0
Compound: O=c1cc(-c2ccccc2OCc2ccc(F)cc2)ccn1[C@H]1CCCC[C@@H]1O (racemic)

- Kb [1]: 65 µM
- pKb [1]: 4.19
- log(activity) [2]: 0.84
- Intrinsic activity [3]: 1.45
- log(IA) [3]: 0.16
Compound: COc1cccc(COc2ccccc2-c2ccn([C@H]3CCCC[C@@H]3O)c(=O)c2)c1 (racemic)

- Kb [1]: 19 µM
- pKb [1]: 4.72
- log(activity) [2]: 1.29
- Intrinsic activity [3]: 0.38
- log(IA) [3]: -0.42
Compound: O=c1cc(-c2ccccc2OCc2ccc(-c3cccnc3)cc2)ccn1[C@H]1CCCC[C@@H]1O (racemic)

- Kb [1]: 2 µM
- pKb [1]: 5.67
- log(activity) [2]: 0.63
- Intrinsic activity [3]: 0.51
- log(IA) [3]: -0.29
Compound: O=c1cc(-c2ccccc2OCc2ccc(-c3cnn(C4CCCCC4)c3)cc2)ccn1[C@H]1CCCC[C@@H]1O (racemic)
